In brackets after ≈: the same amount, converted by molar mass. Activity calls are given as the source filed them. No cut-off for these calls is given here.
Tests used:
[1] = system: Echovirus E9; test: Minimum inhibitory concentration of compound in vitro against echovirus-9; type: functional; settings: Enterovirus B
Procedure, shortened: (§1)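 Plaque reduction on day-old HeLa (Ohio) monolayers, about 80 pfu/well. Drug was serially diluted twofold from a 10 mg/mL Me2SO stock into an M-199/10% calf serum/agarose overlay, applied in duplicate after virus adsorption. Plaques were counted after 3 days in 2% CO2, following formaldehyde fixation and crystal violet staining. MIC was the concentration producing 50% plaque reduction.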

[2] = system: Mus musculus; test: Effect of compound on number of survivors per 30 mice at dose 125 mg/kg; type: functional
Procedure, shortened: (§2)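 ICR Buckberg mice (18–21 g) were infected intracerebrally with polio-2 (MEF strain). Compound was given orally bid at 31–250 mg/kg: 1 h before infection, 2 h after, then twice daily for 13 days. Placebo and nonmedicated groups served as controls, with 30 mice per group. Flaccid paralysis and death were scored and survivors counted when the test ended on day 20.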

[3] = system: Mus musculus; test: Effect of compound on number of survivors per 30 mice at dose 250 mg/kg; type: functional; procedure, shortened: as §2
[4] = system: Mus musculus; test: Effect of compound on number of survivors per 30 mice at dose 31 mg/kg; type: functional; procedure, shortened: as §2
[5] = system: Mus musculus; test: Effect of compound on number of survivors per 30 mice at dose 63 mg/kg; type: functional; procedure, shortened: as §2
[6] = system: Mus musculus; test: Effect of compound on number of survivors per 30 mice at nonmed mg/kg; type: functional; procedure, shortened: as §2
[7] = system: Mus musculus; test: Effect of compound on number of survivors per 30 mice at placebo mg/kg; type: functional; procedure, shortened: as §2
[8] = system: Mus musculus; test: Effect of compound on Poliovirus induced paralysis and death in mice when administered orally with 31 mg/kg.; type: functional; settings: route oral; procedure, shortened: as §2
[9] = system: Mus musculus; test: Effect of compound on Poliovirus induced paralysis and death in mice when administered orally with dose 125 mg/kg.; type: functional; settings: route oral; procedure, shortened: as §2
[10] = system: Mus musculus; test: Effect of compound on Poliovirus induced paralysis and death in mice when administered orally with dose 250 mg/kg.; type: functional; settings: route oral; procedure, shortened: as §2
[11] = system: Mus musculus; test: Effect of compound on Poliovirus induced paralysis and death in mice when administered orally with dose 63 mg/kg.; type: functional; settings: route oral; procedure, shortened: as §2
[12] = system: Mus musculus; test: Effect of compound on Poliovirus induced paralysis and death in mice when administered orally with nonmed mg/kg.; type: functional; procedure, shortened: as §2
[13] = system: Mus musculus; test: Effect of compound on Poliovirus induced paralysis and death in mice when administered orally with placebo mg/kg.; type: functional; procedure, shortened: as §2
[14] = system: Poliovirus 2; test: In vitro anti-picornavirus activity against Poliovirus type-2.; type: functional; settings: Enterovirus C
[15] = system: Poliovirus 2; test: Minimum inhibitory concentration of compound in vitro against poliovirus-2; type: functional; settings: Enterovirus C
Procedure, shortened: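 Plaque-reduction assay on day-old HeLa (Ohio) monolayers at 90% confluence, infected with polio-2 at ca. 80 pfu/well. Adsorption was at least 1 h at 37 °C in 2% CO2. Cells were then overlaid in duplicate with drug in M-199/calf serum/agarose (Me2SO stock at 10 mg/mL, twofold dilutions) and held 3 days. Plaques were fixed with formaldehyde, stained with crystal violet and counted. MIC is the concentration giving 50% plaque reduction.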

[16] = system: Poliovirus 3; test: Minimum inhibitory concentration of compound in vitro against poliovirus-3; type: functional; settings: Enterovirus C
[17] = system: Enterovirus; test: Effect on plaque production by Human Rhinovirus serotype 13; type: functional
Procedure, shortened: (§3)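 HeLa (Ohio) monolayers (day-old, 90%) were infected at about 80 pfu/well and adsorbed at least 1 h at 33 °C in 2% CO2. After 3 days at 33 °C they were fixed with formaldehyde and stained with crystal violet. MIC was the concentration giving 50% fewer plaques.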

[18] = system: Enterovirus; test: Effect on plaque production by Human Rhinovirus serotype 14; type: functional; procedure, shortened: as §3
[19] = system: Enterovirus; test: Effect on plaque production by Human Rhinovirus serotype 16; type: functional; procedure, shortened: as §3
[20] = system: Enterovirus; test: Effect on plaque production by Human Rhinovirus serotype 18; type: functional; procedure, shortened: as §3
[21] = system: Enterovirus; test: Effect on plaque production by Human Rhinovirus serotype 1A (seven most common serotypes); type: functional; procedure, shortened: as §3
[22] = system: Enterovirus; test: Effect on plaque production by Human Rhinovirus serotype 2; type: functional; procedure, shortened: as §3
[23] = system: Enterovirus; test: Effect on plaque production by Human Rhinovirus serotype 21; type: functional; procedure, shortened: as §3
[24] = system: Enterovirus; test: Effect on plaque production by Human Rhinovirus serotype 22; type: functional; procedure, shortened: as §3
[25] = system: Enterovirus; test: Effect on plaque production by Human Rhinovirus serotype 29; type: functional; procedure, shortened: as §3
[26] = system: Enterovirus; test: Effect on plaque production by Human Rhinovirus serotype 29 (seven most common serotypes); type: functional; procedure, shortened: as §3
[27] = system: Enterovirus; test: Effect on plaque production by Human Rhinovirus serotype 3; type: functional; procedure, shortened: as §3
[28] = system: Enterovirus; test: Effect on plaque production by Human Rhinovirus serotype 31 (seven most common serotypes); type: functional; procedure, shortened: as §3
[29] = system: Enterovirus; test: Effect on plaque production by Human Rhinovirus serotype 33; type: functional; procedure, shortened: as §3
[30] = system: Enterovirus; test: Effect on plaque production by Human Rhinovirus serotype 36; type: functional; procedure, shortened: as §3
[31] = system: Enterovirus; test: Effect on plaque production by Human Rhinovirus serotype 39; type: functional; procedure, shortened: as §3
[32] = system: Enterovirus; test: Effect on plaque production by Human Rhinovirus serotype 41; NA=Not active; type: functional, organism-based; procedure, shortened: as §3
[33] = system: Enterovirus; test: Effect on plaque production by Human Rhinovirus serotype 49; type: functional; procedure, shortened: as §3
[34] = system: Enterovirus; test: Effect on plaque production by Human Rhinovirus serotype 5; type: functional; procedure, shortened: as §3
[35] = system: Enterovirus; test: Effect on plaque production by Human Rhinovirus serotype 50; type: functional; procedure, shortened: as §3
[36] = system: Enterovirus; test: Effect on plaque production by Human Rhinovirus serotype 61; type: functional; procedure, shortened: as §3
[37] = system: Enterovirus; test: Effect on plaque production by Human Rhinovirus serotype 72; NA=Not active; type: functional, organism-based; procedure, shortened: as §3
[38] = system: Enterovirus; test: Effect on plaque production by Human Rhinovirus serotype 75; type: functional; procedure, shortened: as §3
[39] = system: Enterovirus; test: Effect on plaque production by Human Rhinovirus serotype 86; type: functional; procedure, shortened: as §3
[40] = system: Enterovirus; test: Effect on plaque production by Human Rhinovirus serotype 89; type: functional; procedure, shortened: as §3
[41] = system: rhinovirus A2; test: Minimum inhibitory concentration of compound in vitro against rhinovirus-2; type: functional, rhinovirus type-2; settings: Rhinovirus A; procedure, shortened: as §3
[42] = Maximum testable level of compound was evaluated; type: functional
Procedure, shortened: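 In the HeLa (Ohio) plaque-overlay system, Me2SO-solubilized compound was twofold serially diluted into the agarose overlay. Uninfected cell controls were run alongside and cells were stained with crystal violet after 3 days. The maximum testable level was taken as the concentration below which no cytotoxic effects were seen.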

[43] = system: Enterovirus; test: Effect on plaque production by Human Rhinovirus serotype 1B (seven most common serotypes); type: functional; procedure, shortened: as §3
[44] = system: Echovirus E11; test: Minimum inhibitory concentration of compound in vitro against echovirus-11; type: functional; settings: Enterovirus B; procedure, shortened: as §1
[45] = system: rhinovirus A2; test: In vitro anti-picornavirus activity against Rhinovirus type-2.; type: functional; settings: Rhinovirus A
Procedure, shortened: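 HeLa (Ohio) monolayers (day-old, 90%) were infected at about 80 pfu/well and adsorbed at least 1 h at 33 °C in 2% CO2. After 3 days at 33 °C they were fixed with formaldehyde and stained with crystal violet.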

[46] = system: Enterovirus; test: Effect on plaque production by Human Rhinovirus serotype 15 (seven most common serotypes); type: functional; procedure, shortened: as §3
[47] = system: Enterovirus; test: Effect on plaque production by Human Rhinovirus serotype 4 (seven most common serotypes); NA=Not active; type: functional, organism-based; procedure, shortened: as §3

Molecule `COc1ccc(OCCCCCCCc2cc(C)no2)c(Cl)c1` has an MIC [1] of 0.15 µg/mL (≈ 0.444 µM), a Survivors [2] of 22 and a Survivors [3] of 28. For the same molecule, the Survivors [4] was 16, the Survivors [5] was 20 and the Survivors [6] was 7. It also gave a Survivors [7] of 7, a survival at 31 mg/kg [8] of 53% and a survival at 125 mg/kg [9] of 73%. For the same molecule, the survival at 250 mg/kg [10] was 93%, the survival at 63 mg/kg [11] was 67% and the Survival [12] was 22%. It also gave a Survival [13] of 22%, an MIC [14] of 0.05 µg/mL (≈ 0.148 µM) and an MIC [15] of 0.05 µg/mL (≈ 0.148 µM). For the same molecule, the MIC [16] was 0.08 µg/mL (≈ 0.237 µM), the MIC [17] was 1.9 µg/mL (≈ 5.62 µM) and the MIC [18] was 1.35 µg/mL (≈ 4 µM). It also gave an MIC [19] of 0.04 µg/mL (≈ 0.118 µM), an MIC [20] of 1.5 µg/mL (≈ 4.44 µM) and an MIC [21] of 0.29 µg/mL (≈ 0.858 µM). It also gave an MIC [22] of 0.04 µg/mL (≈ 0.118 µM), an MIC [23] of 0.01 µg/mL (≈ 0.0296 µM) and an MIC [24] of 0.1 µg/mL (≈ 0.296 µM). The MIC [25] was 3.1 µg/mL (≈ 9.18 µM), the MIC [26] was 0.33 µg/mL (≈ 0.977 µM) and the MIC [27] was 0.5 µg/mL (≈ 1.48 µM). The MIC [28] was 0.53 µg/mL (≈ 1.57 µM), the MIC [29] was 0.05 µg/mL (≈ 0.148 µM) and the MIC [30] was 0.04 µg/mL (≈ 0.118 µM). For the same molecule, the MIC [31] was 0.07 µg/mL (≈ 0.207 µM), the MIC [32] was “inactive” and the MIC [33] was 0.26 µg/mL (≈ 0.77 µM). For the same molecule, the MIC [34] was 5.8 µg/mL (≈ 17.2 µM), the MIC [35] was 0.13 µg/mL (≈ 0.385 µM) and the MIC [36] was 0.09 µg/mL (≈ 0.266 µM). For the same molecule, the MIC [37] was “inactive”, the MIC [38] was 4.1 µg/mL (≈ 12.1 µM) and the MIC [39] was 0.25 µg/mL (≈ 0.74 µM). It also gave an MIC [40] of 0.03 µg/mL (≈ 0.0888 µM), an MIC [41] of 0.04 µg/mL (≈ 0.118 µM) and an MTL [42] of 12.5 µg/mL. It also gave an MIC [43] of 0.37 µg/mL (≈ 1.1 µM), an MIC [44] of 0.04 µg/mL (≈ 0.118 µM) and an MIC [45] of 0.04 µg/mL (≈ 0.118 µM). For the same molecule, the MIC [46] was 0.44 µg/mL (≈ 1.3 µM) and the MIC [47] was “inactive”.

Reference: ChEMBL document CHEMBL1123011, “Isoxazoles with antipicornavirus activity” (1985)
